Data reported in article PMC3987869 (Journal of medicinal chemistry, 2013).
“Also recorded” adds a separate entry of the source. Like-named read-outs stand apart in the source and are kept apart here.

What was measured:
[1] = system: mouse brain membrane SH enzymes; format: biochemical; settings: FP-Rh; for Off-targets (10 μM): 10 μM compound; for Off-targets (1 μM): 1 μM compound
In short: (§1)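 Mouse brain membrane fraction was prepared by Dounce homogenisation in PBS pH 7.5, a 1,400 × g spin, then a 100,000 × g pellet (45 min). Membranes at 1 mg/mL were preincubated with test compound for 30 min at 37 °C, then labelled with FP-rhodamine (1 μM final, 30 min, 37 °C). Samples were quenched in SDS-PAGE loading buffer, run on 10% SDS-PAGE and scanned for in-gel fluorescence.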

ABHD6 [2] = molecular target: T1, ABHD6 (Mus musculus, UniProt Q8R2Y0); settings: negligible cross-reactivity with FAAH; cited from earlier work
T1 sequence (Q8R2Y0 1-336): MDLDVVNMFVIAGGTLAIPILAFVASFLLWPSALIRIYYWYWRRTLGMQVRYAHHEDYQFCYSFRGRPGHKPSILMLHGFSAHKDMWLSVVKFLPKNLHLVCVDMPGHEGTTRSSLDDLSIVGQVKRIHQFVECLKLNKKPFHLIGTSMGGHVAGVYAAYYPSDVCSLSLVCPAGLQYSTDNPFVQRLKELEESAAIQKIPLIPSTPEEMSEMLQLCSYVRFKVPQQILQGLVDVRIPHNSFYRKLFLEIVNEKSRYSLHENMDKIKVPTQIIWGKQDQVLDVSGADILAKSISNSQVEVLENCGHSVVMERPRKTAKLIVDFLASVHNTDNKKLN

[3] = molecular target: T2, mouse brain membrane SH enzymes (Mus musculus, UniProt O08914); format: biochemical; settings: competitive ABPP, FP-Rh
T2 sequence (O08914 1-579): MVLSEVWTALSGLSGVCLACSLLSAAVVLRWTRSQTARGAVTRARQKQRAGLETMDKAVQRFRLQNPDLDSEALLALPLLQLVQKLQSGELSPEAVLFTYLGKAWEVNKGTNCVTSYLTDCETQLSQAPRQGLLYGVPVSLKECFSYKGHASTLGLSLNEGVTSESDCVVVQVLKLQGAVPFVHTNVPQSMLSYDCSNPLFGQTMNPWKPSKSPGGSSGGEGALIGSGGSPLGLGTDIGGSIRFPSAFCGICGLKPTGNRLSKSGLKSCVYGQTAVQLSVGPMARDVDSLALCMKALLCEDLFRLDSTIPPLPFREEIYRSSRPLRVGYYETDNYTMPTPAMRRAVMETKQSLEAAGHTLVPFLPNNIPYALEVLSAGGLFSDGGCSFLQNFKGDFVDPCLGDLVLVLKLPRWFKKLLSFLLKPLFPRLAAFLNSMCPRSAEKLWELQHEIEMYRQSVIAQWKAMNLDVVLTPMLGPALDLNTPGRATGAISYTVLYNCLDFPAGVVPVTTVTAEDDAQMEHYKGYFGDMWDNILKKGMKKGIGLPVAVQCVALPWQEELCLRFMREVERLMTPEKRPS
In short: as §1

[4] = system: Neuro2A membrane proteome; assay: click chemistry-ABPP of Neuro2A cells treated in situ with compound 2; format: cell-based, mouse; settings: Neuro2A cells 1 hr, click with azide-Rh
[5] = molecular target: T3, Neuro2A membrane proteome (Mus musculus, UniProt Q8R2Y0); assay: as above; format: cell-based; settings: Neuro2A cells 1 hr, click with azide-Rh
T3 sequence (Q8R2Y0 1-336): T1 sequence (Q8R2Y0 1-336)

ABHD6 [6] = molecular target: T1, ABHD6; assay: in vivo ABHD6 inhibition in mouse liver, gel-based competitive ABPP; settings: 4 hr; for liver ABHD6 inhibition at 1 mg kg^-1: i.p., 1 mg kg^-1, HT-01 gels
[7] = system: other brain and liver SHs (CES1, FAAH); format: in vivo; settings: mouse, i.p., 4 hr, FP-Rh gels
In short: (§2)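 Mice were dosed i.p. in 18:1:1 saline/ethanol/PEG40 (10 μL g-1) or by oral gavage in PEG300 (4 μL g-1). After 4 hr they were anaesthetised with isoflurane and killed by cervical dislocation. Brain and liver were Dounce-homogenised in PBS pH 7.5, and membrane fractions (100,000 × g pellet) were labelled with FP-rhodamine or HT-01 (1 μM, 30 min, 37 °C). Readout was SDS-PAGE with in-gel fluorescence.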

[8] = molecular target: T4, other brain and liver SHs (CES1, FAAH) (Mus musculus, UniProt O08914); format: in vivo; settings: for lowest oral dose with cross-reactivity with FAAH in the brain: oral gavage
T4 sequence (O08914 1-579): T2 sequence (O08914 1-579)
In short: as §2

endogenous ABHD6 = molecular target: T5, endogenous ABHD6 (Mus musculus, UniProt Q8R2Y0); assay: gel-based competitive ABPP; format: biochemical; settings: versus compound 1
T5 sequence (Q8R2Y0 1-336): T1 sequence (Q8R2Y0 1-336)

[9] = system: other SHs detected in Neuro2A cells; assay: ABPP-SILAC of Neuro2A cells treated in situ: other serine hydrolases; format: cell-based, mouse; settings: 3 nM, 4 hr
In short: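 Neuro2A cells were grown 10 passages in light or heavy (13C/15N Arg and Lys) SILAC DMEM with 10% dialyzed FCS and 2 mM L-glutamine. Heavy cells received test compound and light cells DMSO (4 hr, 37 °C). Soluble and membrane proteomes (2.0 mg/mL) were labeled with 10 μM FP-biotin (2 hr, 25 °C), mixed 1:1, avidin-enriched, trypsin-digested on bead (12 hr, 37 °C) and analysed by LC-MS/MS. Heavy/light ratios were taken from ≥3 unique peptides per enzyme.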

ABHD6 [10] = molecular target: T1, ABHD6; assay: in vivo ABHD6 inhibition in mouse brain, gel-based competitive ABPP; settings: for brain ABHD6 inhibition: 1 mg kg^-1 (20: all doses tested, 0.1-1 mg kg^-1)
ABHD6 [11] = molecular target: T1, ABHD6; assay: in situ ABHD6 inhibition in Neuro2A cells, gel-based competitive ABPP; format: cell-based; settings: for potency and selectivity in cells: abstract statement; for fold more potent in situ compared to compound 1: versus compound 1
[12] = Table 1, mouse brain membrane proteome

COc1ccc(-c2ccc(-c3cn(C(=O)N4CCCCC4c4ccccc4)nn3)cc2)cc1 (centres unmarked) [Compound 1]
Off-targets (10 μM) [1, 12]: FAAH | concentration that completely inactivates ABHD6 in living cells (ABHD6 [2]): 25 nM

C#CCOCCCc1ccc(C2CCCCN2C(=O)n2cc(-c3ccc(-c4ccc(OC)cc4)cc3)nn2)cc1 (centres unmarked) [Compound 2]
concentrations cross-reactive with FAAH in mouse brain proteome [3]: 0.4 to 10 µM | concentrations with limited cross-reactivity (60 kDa protein, likely FAAH) [4]: 80 to 600 nM | lowest concentration at which the ∼35 kDa target (ABHD6) was detected [5]: 10 nM

COc1ccccc1-c1ccc(-c2cn(C(=O)N3CCCCC3Cc3ccccc3)nn2)cc1 (centres unmarked) [Compound 3]
Off-targets (10 μM) [1, 12]: MGLL

O=C(N1CCCCC1Cc1ccccc1)n1cc(-c2ccc(-c3cccc(CO)c3)cc2)nn1 (centres unmarked) [Compound 4]
Off-targets (10 μM) [1, 12]: none

O=C(c1ccc(-c2ccc(-c3cn(C(=O)N4CCCCC4Cc4ccccc4)nn3)cc2)cc1)N1CCCCC1 (centres unmarked) [Compound 5]
Off-targets (10 μM) [1, 12]: none

COc1ccccc1-c1ccc(-c2cn(C(=O)N3CCCCC3c3ccccc3)nn2)cc1 (centres unmarked) [Compound 6]
Off-targets (10 μM) [1, 12]: FAAH, MGLL

O=C(N1CCCCC1c1ccccc1)n1cc(-c2ccc(-c3ccccc3CO)cc2)nn1 (centres unmarked) [Compound 8]
Off-targets (1 μM) ([1]; mouse brain SHs): none | Off-targets (10 μM) ([1]; Table 2, mouse brain SHs): FAAH, LYPLA1, LYPLA2

O=C(N1CCCCC1c1ccccc1)n1cc(-c2ccc(-c3cccc(CO)c3)cc2)nn1 (centres unmarked) [Compound 9, (4-(3′-(Hydroxymethyl)-[1,1′-biphenyl]-4-yl)-1H-1,2,3-triazol-1-yl)(2-phenylpiperidin-1-yl)methanone]
liver ABHD6 inhibition at 1 mg kg^-1 (ABHD6 [6]): near-complete blockade; also recorded: near-complete inactivation | Off-targets (1 μM) ([1]; mouse brain SHs): none | Off-targets (10 μM) ([1]; Table 2, mouse brain SHs): FAAH, LYPLA1, LYPLA2 | inhibition of off-target carboxylesterase-1 (CES1) in vivo [7]: inhibited | lowest oral dose with cross-reactivity with FAAH in the brain [8]: 10 mg/kg | fold more potent in vitro compared to compound 1 (endogenous ABHD6): ~10 fold | cross-reactivity against the ∼50 other SHs (ABPP-SILAC) [9]: < 50% | brain ABHD6 inhibition (ABHD6 [10]; i.p., 4 hr): completely inactivated; also recorded: near-complete inactivation | potency and selectivity in cells (ABHD6 [11]): < 5 nM | fold more potent in situ compared to compound 1 (ABHD6 [11]): ~5 fold

O=C(N1CCCCC1c1ccccc1)n1cc(-c2ccc(-c3ccc(CO)cc3)cc2)nn1 (centres unmarked) [Compound 10]
Off-targets (1 μM) ([1]; mouse brain SHs): none | Off-targets (10 μM) ([1]; Table 2, mouse brain SHs): FAAH, LYPLA1, LYPLA2

O=C(c1cccc(-c2ccc(-c3cn(C(=O)N4CCCCC4c4ccccc4)nn3)cc2)c1)N1CCCCC1 (centres unmarked) [Compound 11, (2-Phenylpiperidin-1-yl)(4-(3′-(piperidine-1-carbonyl)-[1,1′-biphenyl]-4-yl)-1H-1,2,3-triazol-1-yl)methanone]
doses giving near-complete blockade of ABHD6 in the liver (i.p.) (ABHD6 [6]): 5 to 10 mg/kg | Off-targets (1 μM) ([1]; mouse brain SHs): none | Off-targets (10 μM) ([1]; Table 2, mouse brain SHs): LYPLA1, LYPLA2 | cross-reactivity with FAAH in brain in vivo ([8]; i.p., 1-40 mg kg^-1, 4 hr): negligible | fold more potent in vitro compared to compound 1 (endogenous ABHD6): ~10 fold | cross-reactivity against the ∼50 other SHs (ABPP-SILAC) [9]: < 50% | dose to completely block ABHD6 in the brain (i.p.) (ABHD6 [10]; i.p., 4 hr): ~40 mg/kg | inhibition at 20 mg/kg (ABHD6 [10]; ip, read-out: brain ABHD6 inhibition at 20 mg kg^-1): > 70% | dose producing complete blockade of brain ABHD6 (p.o.) (ABHD6 [10]; p.o., PEG300, 4 hr): 40 mg/kg | fold more potent in situ compared to compound 1 (ABHD6 [11]): ~5 fold

O=C(c1ccc(-c2ccc(-c3cn(C(=O)N4CCCCC4c4ccccc4)nn3)cc2)cc1)N1CCCCC1 (centres unmarked) [Compound 12]
Off-targets (1 μM) ([1]; mouse brain SHs): none | Off-targets (10 μM) ([1]; Table 2, mouse brain SHs): LYPLA1, LYPLA2

NC(=O)c1ccc(-c2ccc(-c3cn(C(=O)N4CCCCC4c4ccccc4)nn3)cc2)cc1 (centres unmarked) [Compound 13]
Off-targets (1 μM) ([1]; mouse brain SHs): none | Off-targets (10 μM) ([1]; Table 2, mouse brain SHs): FAAH, LYPLA1, LYPLA2

O=C(O)c1cccc(-c2ccc(-c3cn(C(=O)N4CCCCC4Cc4ccccc4)nn3)cc2)c1 (centres unmarked) [Compound 20, 4′-(1-(2-Benzylpiperidine-1-carbonyl)-1H-1,2,3-triazol-4-yl)-[1,1′-biphenyl]-3-carboxylic acid]
liver ABHD6 inhibition at 1 mg kg^-1 (ABHD6 [6]): near-complete blockade; also recorded: near-complete inactivation | Off-targets (1 μM) ([1]; mouse brain SHs): none | Off-targets (10 μM) ([1]; Table 2, mouse brain SHs): FAAH, DAGLβ | lowest oral dose with cross-reactivity with FAAH in the brain [8]: 10 mg/kg | fold more potent in vitro compared to compound 1 (endogenous ABHD6): ~10 fold | cross-reactivity against the ∼50 other SHs (ABPP-SILAC) [9]: < 50% | brain ABHD6 inhibition (ABHD6 [10]; i.p., 4 hr): negligible inhibition | potency and selectivity in cells (ABHD6 [11]): < 5 nM | fold more potent in situ compared to compound 1 (ABHD6 [11]): ~5 fold

O=C(O)c1cccc(-c2ccc(-c3cn(C(=O)N4CCCCC4c4ccccc4)nn3)cc2)c1 (centres unmarked) [Compound 21]
Off-targets (1 μM) ([1]; mouse brain SHs): APEH, LYPLA1, and LYPLA2 | Off-targets (10 μM) ([1]; Table 2, mouse brain SHs): FAAH, APEH, LYPLA1, LYPLA2

O=C(O)c1cccc(-c2ccc(-c3cn(C(=O)N4CCCCC4CCc4ccccc4)nn3)cc2)c1 (centres unmarked) [Compound 22]
Off-targets (1 μM) ([1]; mouse brain SHs): none | Off-targets (10 μM) ([1]; Table 2, mouse brain SHs): FAAH
